This is a sample that favours compounds with a hit; in the whole collection about 2.3% have one here.
TRPC6 inh = blocks the mouse TRPC6 cation channel; HEK293-TRPC6, membrane potential dye, ACh-evoked depolarization; stronger effect = lower value; B-score at 10 µM; 310,000 tested, 1.1% active;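 active = B-score under library mean minus 3 SD, initial fluorescence not abnormally high, positive integrated signal ratio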;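 note: B-score derived from integrated fluorescence ratio over the kinetic read; more negative B-score means stronger inhibition of depolarization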
Target sequence (Q61143 whole entry, looked up): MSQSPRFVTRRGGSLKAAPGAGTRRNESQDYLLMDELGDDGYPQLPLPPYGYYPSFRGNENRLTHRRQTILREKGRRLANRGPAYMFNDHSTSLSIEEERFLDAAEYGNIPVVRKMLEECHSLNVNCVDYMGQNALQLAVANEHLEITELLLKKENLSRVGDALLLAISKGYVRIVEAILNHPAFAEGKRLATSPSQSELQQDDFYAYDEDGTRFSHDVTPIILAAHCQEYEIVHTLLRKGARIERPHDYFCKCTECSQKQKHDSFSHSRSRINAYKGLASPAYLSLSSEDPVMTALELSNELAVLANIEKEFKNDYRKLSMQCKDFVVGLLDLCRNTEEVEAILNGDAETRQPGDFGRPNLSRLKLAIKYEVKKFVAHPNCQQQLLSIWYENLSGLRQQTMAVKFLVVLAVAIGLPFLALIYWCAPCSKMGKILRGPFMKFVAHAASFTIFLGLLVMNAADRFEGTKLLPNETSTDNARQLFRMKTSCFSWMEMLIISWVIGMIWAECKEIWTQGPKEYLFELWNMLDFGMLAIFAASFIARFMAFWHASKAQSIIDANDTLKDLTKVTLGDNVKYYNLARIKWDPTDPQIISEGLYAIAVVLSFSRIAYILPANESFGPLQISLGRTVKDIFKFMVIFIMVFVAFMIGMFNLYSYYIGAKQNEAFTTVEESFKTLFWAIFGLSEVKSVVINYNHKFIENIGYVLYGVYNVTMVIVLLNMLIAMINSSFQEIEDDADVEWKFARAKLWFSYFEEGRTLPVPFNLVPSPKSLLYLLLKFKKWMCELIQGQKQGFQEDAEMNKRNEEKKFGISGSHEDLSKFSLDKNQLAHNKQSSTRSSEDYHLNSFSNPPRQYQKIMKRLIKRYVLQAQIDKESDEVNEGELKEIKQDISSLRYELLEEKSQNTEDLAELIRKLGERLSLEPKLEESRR
TRPC4 act = TRPC4 (mouse) channel activation. AID 2237. Q9QUQ5. 310,000 tested, 0.49% active. HEK293 TRPC4beta/mu-opioid, Fluo4 calcium fluorescence; stronger effect = higher value. B-score at 10 µM;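 active = B-score above 5 SD of library B-scores, and initial fluorescence ratio not above library mean plus 5 SD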;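 note: positive B-score marks a calcium rise read as TRPC4 activation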
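Assay system: HEK293 stable line with TRPC4beta plus mu-opioid receptor; schedule: 45 min room-temperature Fluo4 loading, 110 s read; technique: kinetic Fluo4 calcium fluorescence; evaluation: integrated baseline-normalised fluorescence ratio, converted to per-well B score; controls: buffer (low) and maximal DAMGO (high)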
TRPC4 block = TRPC4 (mouse) channel inhibition. Q9QUQ5. HEK293 TRPC4beta/mu-opioid, DAMGO-evoked Fluo4 calcium flux; stronger effect = lower value. B-score at 10 µM. 300,000 tested, 0.39% active;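 active = B-score over 3 SD under the library average, no early fluorescence shift, positive overall ratio signal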
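Assay system: TRPC4beta/mu-opioid receptor HEK293 cell line; compound dosing: single concentration per test compound; detection: Fluo4 Ca2+ flux fluorescence; evaluation: per-well B score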
TRPC4 potent = TRPC4 (mouse) allosteric potentiation. HEK293 TRPC4beta/mu-opioid, DAMGO EC20, Fluo-4 Ca2+ flux; stronger effect = higher value. B-score at 10 µM. 310,000 tested, 0.42% active;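 active = B-score of calcium response area above 5 SD of library B-scores, with initial fluorescence ratio within 5 SD of library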;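 note: B-score of integrated fluorescence ratio over time as area under calcium response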
TRPC6 act = mouse TRPC6 channel activation. HEK293-TRPC6 membrane potential dye fluorescence; stronger effect = higher value. B-score at 10 µM. 310,000 tested, 0.13% active. AID 2550;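 active = B-score of the integrated fluorescence ratio above library mean plus 3 SD, and starting fluorescence ratio within library mean plus 5 SD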;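 note: higher score means more depolarization so channel activation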
TRPC4 sel inh 2 = second selectivity test of TRPC6 inhibitors: effect on mouse TRPC4 | HEK293 TRPC4/MOR, membrane potential dye fluorescence; channel activated by saturating DAMGO dose | AID 2776 | inhibition, % at 10 µM | 920 tested, 42% active | shares compounds with TRPC6 inh;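 active = compounds whose fluorescence signal differed from control wells by over 3 SD, either direction, in both duplicate plates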
TRPC4 spec = mouse TRPC4 off-target activity of TRPC6 inhibitors; activity change, negative = inhibition, % at 10 µM; HEK293 TRPC4/mu-opioid, membrane potential fluorescence; AID 2777; shares compounds with TRPC6 inh; 920 tested, 61% active;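 active = rise or fall in signal beyond 3 SD of buffer-only wells in both replicate plates, either sign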;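 note: integrated kinetic ratio of fluorescence range over baseline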
HEK293 MPD ctr 2-1 = second check of TRPC6 inhibitor effects in parental HEK293 cells; shares compounds with TRPC6 inh; parental HEK293 membrane potential dye fluorescence; maximal acetylcholine challenge after compound addition; signal change vs control, % at 10 µM; 920 tested, 31% active; AID 2779;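 active = membrane potential signal moving either way by over 3 SD of the maximum-effect control, in both duplicate plates, meaning non-specific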
HEK293 MPD ctr-1 = checks TRPC6 inhibitor effects in parental HEK293 cells; membrane potential signal change, % at 10 µM; 920 tested, 60% active; AID 2780; parental HEK293 membrane potential dye fluorescence; shares compounds with TRPC6 inh;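 active = membrane potential signal shifting up or down by more than 3 SD of buffer-only wells, on both duplicate plates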
HEK293 MPD ctr-2 = parental HEK293 nonspecific activity of TRPC6 modulators; membrane potential signal change, % at 10 µM; shares compounds with TRPC6 inh; 2,400 tested, 51% active; membrane potential dye fluorescence; AID 488924;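 active = membrane potential signal moves up or down beyond 5 SD from buffer-only wells, on both duplicate plates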
HEK293 MPD ctr 2-2 = parental HEK293 nonspecific activity of TRPC6 modulators, second screen. shares compounds with TRPC6 inh. membrane potential dye fluorescence; after compound, maximal acetylcholine stimulation. inhibition, % at 10 µM. 2,400 tested, 14% active;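 active = membrane potential signal drops by more than 5 SD from the mean control signal, in both duplicate plates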;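 note: plate controls were acetylcholine ECmax control wells for no effect and buffer only wells for full effect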
TRPC4 ctr mod = mouse TRPC4 off-target activity of TRPC6 modulators | shares compounds with TRPC6 inh | 2,400 tested, 69% active | AID 488927 | HEK293 TRPC4/mu-opioid, membrane potential fluorescence | percent change from control (negative = decrease, positive = increase), % at 10 µM;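 active = membrane potential signal moved up or down beyond 5 SD of buffer control wells, in both duplicate plates, actives on both sides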;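 note: plate controls were assay buffer wells for no effect and DAMGO maximal-effect wells for full effect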
TRPC4/MOR inh 2 = second selectivity test of TRPC6 modulators against mouse TRPC4 | shares compounds with TRPC6 inh | HEK293 TRPC4/mu-opioid, membrane potential dye fluorescence; stimulated with maximal-effect DAMGO | inhibition, % at 10 µM | 2,400 tested, 55% active;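 active = drop in membrane potential signal beyond 5 SD of the control wells in both duplicate plates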;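 note: TRPC4 counter screen for TRPC6 hits run under conditions tuned for TRPC6 not TRPC4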
TRPC6 block conf = mouse TRPC6 inhibitor confirmation | shares compounds with TRPC6 inh | HEK293-TRPC6, membrane potential dye, ACh-evoked depolarization | inhibition, % at 10 µM | 3,300 tested, 43% active | AID 488960;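 active = fluorescence ratio falls more than 5 SD below the full-stimulation control mean, in both duplicate runs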;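 note: integrated fluorescence ratio of peak minus minimum over baseline after agonist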
TRPC6 act conf = confirmation of mouse TRPC6 activators; AID 488961; 2,800 tested, 11% active; HEK293-TRPC6 membrane potential dye fluorescence, FDSS; shares compounds with TRPC6 inh; activation, % at 10 µM;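 active = ratio signal rise beyond 5 SD above unstimulated control wells' mean, seen in both duplicate runs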;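 note: plate controls were buffer EC0 wells for no effect and acetylcholine ECmax response for full effect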
An asterisk follows results filed as active; i = inactive; x = no result given.

SMILES | TRPC6 inh | TRPC4 act | TRPC4 block | TRPC4 potent | TRPC6 act | HEK293 MPD ctr-2 | HEK293 MPD ctr 2-2 | TRPC4 ctr mod | TRPC4/MOR inh 2 | TRPC6 block conf | TRPC6 act conf | others
CC(Sc1ccccc1)C(=O)N1CCN(S(=O)(=O)c2cccc(Br)c2)CC1 (stereo not given) | i | i | i | i | i | x | x | x | x | x | x
Cc1ccc(F)cc1NC(=O)N1CCN(c2ccnc3cc(Cl)ccc23)CC1 | -5.3* | i | i | i | i | -94%* | i | -24%* | i | i | i
O=C(O)/C=C/c1cn(-c2ccccc2)nc1-c1ccc(-c2ccc([N+](=O)[O-])cc2)o1 | i | i | i | i | i | x | x | x | x | x | x
CC(Nc1nc(-c2ccccc2)nc2ccccc12)c1ccccc1 (stereo not given) | -7.3* | i | i | i | i | x | x | x | x | i | i | TRPC4 sel inh 2=i;TRPC4 spec=-9.5%*;HEK293 MPD ctr 2-1=i;HEK293 MPD ctr-1=i
O=[N+]([O-])c1cccc(C(=Nc2cccc(Cl)c2)NO)c1 | -8.8* | i | i | i | i | x | x | x | x | i | i | TRPC4 sel inh 2=i;TRPC4 spec=i;HEK293 MPD ctr 2-1=i;HEK293 MPD ctr-1=i
Cc1noc(C)c1CSc1ccccc1C(=O)N1CCN(c2ccccc2)CC1 | -6.9* | i | i | i | i | x | x | x | x | i | x | TRPC4 sel inh 2=i;TRPC4 spec=16%*;HEK293 MPD ctr 2-1=i;HEK293 MPD ctr-1=8.9%*
CC(=O)c1cnc(Nc2nc(C)c3ccccc3n2)nc1C | i | i | i | i | i | x | x | x | x | x | x
Cc1ccccc1NC(=O)CSc1nc2ccccc2c(=O)n1CC1CCCO1 (stereo not given) | i | i | i | i | i | x | x | x | x | x | x
O=C(NNS(=O)(=O)c1ccc(F)cc1)C1CCN(S(=O)(=O)c2ccccc2)CC1 | i | i | i | i | i | x | x | x | x | x | x
Cc1cc(C)c2c(=O)n(CC(=O)NCCCN3CCOCC3)sc2n1 | i | i | i | i | i | x | x | x | x | x | x
Brc1ccc2nc(-c3c[nH]c4ccccc34)cn2c1 | -6.3* | i | i | i | i | i | i | -10%* | 54%* | i | i
O=C(c1ccccc1)N1CCN(Cc2ccccc2C(F)(F)F)CC1 | i | i | i | i | 12* | i | i | 18%* | i | x | 134%*
Cc1nc(CN2CCN(Cc3nc(C(c4ccccc4)c4ccccc4)no3)CC2)cs1 | -6.4* | i | i | i | i | 101%* | i | 10%* | i | 48%* | x
CCN(CC)CCCN(C(=O)c1ccc(OC)cc1)c1nc(-c2ccc(OC)cc2)cs1 | -9.1* | i | i | i | i | x | x | x | x | 77%* | i | TRPC4 sel inh 2=24%*;TRPC4 spec=-18%*;HEK293 MPD ctr 2-1=i;HEK293 MPD ctr-1=i
O=C(COC(=O)c1cccc(C(=O)OCC(=O)NC2CC2)n1)NC1CC1 | i | i | i | i | i | x | x | x | x | x | x
CN(C)CCNC(=O)c1c(NC(=O)c2ccccc2)sc2c1CCCC2 | -5.6* | 97* | i | i | i | -150%* | i | -24%* | 80%* | 53%* | i
COc1ccccc1Cn1c(CCCO)nc2ccccc21 | i | i | i | i | i | x | x | x | x | x | x
COc1ccc(/C=C/C(=O)NC(=S)NNC(=O)c2c(-c3ccccc3)noc2C)cc1 | i | i | i | i | i | x | x | x | x | x | x
CC(C)c1cc(-c2n[nH]c(=S)n2Cc2ccccc2)cs1 | -16* | i | i | i | i | i | i | 8.5%* | i | i | i
COC(=O)Cc1sc(-c2ccccn2)nc1-c1ccccc1 | -5.7* | i | i | i | i | i | i | 12%* | i | i | i
CCOc1ccc(-c2c(C(=O)N/N=C/C3CC=CCC3)nnn2-c2nonc2N)cc1 (stereo not given) | i | i | i | i | i | x | x | x | x | x | x
O=C(O)c1ccc(-c2ccc(/C=c3/sc4nc5ccccc5n4c3=O)o2)cc1Cl | i | 58* | i | 15* | 32* | 560%* | i | 112%* | i | i | 82%*
O=c1[nH]c(CN2CCN(C/C=C/c3ccccc3)CC2)nc2cc(Cl)ccc12 | -5.3* | i | i | i | i | i | i | 8.5%* | 44%* | i | i
COc1ccc(COc2cc(-c3cccc(OC)c3)nc3ccc(N)cc23)cc1 | -8.3* | i | i | i | i | x | x | x | x | i | i | TRPC4 sel inh 2=i;TRPC4 spec=-9.5%*;HEK293 MPD ctr 2-1=i;HEK293 MPD ctr-1=i
CCOC(=O)c1ccc(NC(=O)CSc2nc3cccnc3n2C)cc1 | i | i | i | i | i | x | x | x | x | x | x
NC1=NC(c2ccccc2)N=C(Nc2ccccc2)N1 (stereo not given) | i | i | i | i | i | x | x | x | x | x | x
O=C1c2ccccc2C(=O)c2c1ccc1c(=O)n(C3CCCCC3)[nH]c21 | -5.1* | i | i | i | i | -94%* | i | -20%* | i | i | i
COc1ccccc1NC(=O)N1CCCC1C(=O)NCc1ccccc1Cl (stereo not given) | i | i | i | i | i | x | x | x | x | x | x
CCc1nnc(NC(=O)CCC(=O)Nc2ccc(OC)cc2OC)s1 | i | i | i | i | i | x | x | x | x | x | x
CCN(CC)CCCNC(=O)c1cn(CCOC)c(=O)c2c1c1ccccc1n2C | i | i | i | i | i | x | x | x | x | x | x
